ChEMBL document CHEMBL1687700, “Discovery of an Orally Efficacious Imidazo[5,1-f][1,2,4]triazine Dual Inhibitor of IGF-1R and IR” (ACS Med Chem Lett, 2010)

Key:
[1] = Permeability of the compound by PAMPA assay at pH 5.0; format: ADME; settings: read-out: permeability
In short: (§1)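 Parallel artificial membrane permeability assay run at pH 5.0 and pH 7.4; permeability reported in nm/s.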

[2] = Oral bioavailability in CD-1 mouse at 25 mg/kg, po administered as single dose; format: ADME, organism-based; settings: CD-1, mouse, in vivo
[3] = Cmax in CD-1 mouse plasma at 25 mg/kg, po administered as single dose; format: ADME, organism-based; parameters: dose 25 mg/kg, route oral
[4] = Clearance in CD-1 mouse at 5 mg/kg, iv administered as single dose; format: ADME, organism-based; parameters: dose 5 mg/kg, route intravenous; settings: in vivo
[5] = Volume of distribution at steady state in CD-1 mouse at 5 mg/kg, iv administered as single dose; format: ADME, organism-based; parameters: dose 5 mg/kg, route intravenous; settings: in vivo, read-out: Vdss
[6] = Permeability of the compound by PAMPA assay at pH 7.4; format: ADME; settings: read-out: permeability; in short: as §1
[7] = tested on: Mus musculus; experiment: Inhibition of human IGF1R phosphorylation in human GEO cells xenografted in CD-1 nu/nu mouse at 10 mg/kg, po administered as single dose in 40% Trappsol upto 8 hrs; format: functional; settings: CD-1, GEO
In short: (§2)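 GEO xenograft mice given a single 10 mg/kg oral dose; tumors and plasma sampled over time; tumor pIGF-1R and pIR content expressed as percentage of vehicle-treated controls alongside plasma drug level; means ± SD.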

[8] = Antitumor activity against human GEO cells xenografted in CD-1 nu/nu mouse assessed as tumor growth inhibition at 20 mg/kg, po administered once daily for 14 days; format: functional; settings: 336 h, read-out: TGI
In short: (§3)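 Nude mouse xenografts dosed orally (HCl salt in 40% w/v hydroxypropyl-β-cyclodextrin) once or twice daily for 14 days; tumor volume expressed as percentage of initial volume, mean ± SE; body weight monitored.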

[9] = AUC in CD-1 mouse at 25 mg/kg, po administered as single dose; format: ADME, organism-based; parameters: dose 25 mg/kg, route oral; settings: plasma
In short: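 Single oral dose of 25 mg/kg, given as the HCl salt in 40% w/v hydroxypropyl-β-cyclodextrin, to female mice. Plasma exposure is reported as AUC (ng h/mL), with median values given. CL and Vss come from a separate 5 mg/kg iv dose.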

[10] = tested on: Mus musculus; experiment: Inhibition of human IGF1R phosphorylation in human GEO cells xenografted in CD-1 nu/nu mouse at 10 mg/kg, po administered as single dose in 40% Trappsol after 16 hrs; format: functional; settings: CD-1, GEO; in short: as §2
[11] = tested on: Mus musculus; experiment: Inhibition of human IGF1R phosphorylation in human GEO cells xenografted in CD-1 nu/nu mouse at 10 mg/kg, po bid administered for 14 days; format: functional; settings: CD-1, GEO, 336 h
In short: (§4)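 GEO xenografts dosed orally for 14 days (qd or bid); tumors removed after last dose, up to 24 h, for pIGF-1R and pIR content relative to vehicle controls; means ± SE.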

[12] = Plasma protein binding in mouse; format: ADME, cell-free; settings: read-out: PPB (converted)
In short: (§5)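 Plasma protein binding determined by ultracentrifugation in mouse, rat and human plasma; percent bound reported.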

[13] = tested on: Mus musculus; experiment: Inhibition of IR phosphorylation in human GEO cells xenografted in CD-1 nu/nu mouse at 10 mg/kg, po administered as single dose in 40% Trappsol; format: functional; settings: CD-1, GEO; in short: as §2
[14] = Plasma concentration in human GEO cells xenografted CD-1 nu/nu mouse at 10 mg/kg, po administered as single dose in 40% Trappsol upto 8 hrs; format: ADME, organism-based; parameters: dose 10 mg/kg, route oral; in short: as §2
[15] = Plasma concentration in human GEO cells xenografted CD-1 nu/nu mouse at 10 mg/kg, po administered as single dose in 40% Trappsol after 16 hrs; format: ADME, organism-based; parameters: dose 10 mg/kg, route oral; in short: as §2
[16] = Clearance in rhesus monkey at 5 mg/kg, iv administered as single dose; format: ADME, organism-based, Macaca mulatta; parameters: dose 5 mg/kg, route intravenous; settings: in vivo
In short: (§6)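 Single 5 mg/kg iv dose used to derive clearance and Vss; median values reported per species (female rat, male rhesus monkey).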

[17] = tested on: Mus musculus; experiment: Inhibition of human IGF1R phosphorylation in human GEO cells xenografted in CD-1 nu/nu mouse at 20 mg/kg, po administered once daily for 14 days; format: functional; settings: CD-1, GEO, 336 h; in short: as §4
[18] = Oral bioavailability in rhesus monkey at 30 mg/kg administered as single dose; format: ADME, organism-based, Macaca mulatta; settings: in vivo
In short: (§7)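 Rhesus monkey (male), single oral dose of the HCl salt in 40% w/v hydroxypropyl-β-cyclodextrin vehicle; median PK parameters reported; bioavailability referenced to a 5 mg/kg iv dose.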

[19] = Plasma protein binding in human; format: ADME, cell-free; settings: read-out: PPB (converted); in short: as §5
[20] = tested on: Mus musculus; experiment: Inhibition of human IGF1R phosphorylation in human GEO cells xenografted in CD-1 nu/nu mouse at 5 mg/kg, po bid administered for 14 days; format: functional; settings: CD-1, GEO, 336 h; in short: as §4
[21] = Antitumor activity against human GEO cells xenografted in CD-1 nu/nu mouse assessed as tumor growth inhibition at 10 mg/kg, po bid administered for 14 days; format: functional; settings: 336 h, read-out: TGI; in short: as §3
[22] = Cmax in CD-1 mouse at 25 mg/kg, po administered as single dose; format: ADME, organism-based; parameters: dose 25 mg/kg, route oral; settings: in vivo
[23] = Volume of distribution at steady state in rhesus monkey at 5 mg/kg, iv administered as single dose; format: ADME, organism-based, Macaca mulatta; parameters: dose 5 mg/kg, route intravenous; settings: in vivo, read-out: Vdss; in short: as §6
[24] = Oral bioavailability in CD-1 mouse at 25 mg/kg administered as single dose; format: ADME, organism-based; settings: in vivo
[25] = tested on: NIH3T3; experiment: Antitumor activity against mouse NIH/3T3 cells xenografted in CD-1 nu/nu mouse assessed as tumor growth inhibition at 10 mg/kg, po bid administered for 14 days; format: functional; settings: NIH3T3, 336 h
[26] = tested on: Mus musculus; experiment: Inhibition of IR phosphorylation in human GEO cells xenografted in CD-1 nu/nu mouse at 5 mg/kg, po bid administered for 14 days; format: functional; settings: CD-1, GEO, 336 h; in short: as §4
[27] = Plasma protein binding in rat; format: ADME, cell-free; settings: read-out: PPB (converted); in short: as §5
[28] = Cmax in rhesus monkey at 30 mg/kg, po administered as single dose; format: ADME, organism-based, Macaca mulatta; parameters: dose 30 mg/kg, route oral; settings: in vivo; in short: as §7
[29] = Antitumor activity against human GEO cells xenografted in CD-1 nu/nu mouse assessed as tumor growth inhibition at 5 mg/kg, po bid administered for 14 days; format: functional; settings: 336 h, read-out: TGI; in short: as §3
[30] = AUC in rhesus monkey at 30 mg/kg, po administered as single dose; format: ADME, organism-based, Macaca mulatta; parameters: dose 30 mg/kg, route oral; settings: plasma; in short: as §7

## CN1CCN([C@H]2C[C@@H](c3nc(-c4ccc5ccc(-c6ccccc6)nc5c4F)c4c(N)ncnn43)C2)CC1
[1]
  Papp: 14.5 ×10⁻⁶ cm/s
[2]
  bioavailability: 27%
[3]
  Cmax: 1.9 µM
[4]
  clearance: 21 mL/min/kg
[5]
  Vd: 4.9 L/kg
[6]
  Papp: 67.2 ×10⁻⁶ cm/s

## C[C@]1(O)C[C@@H](c2nc(-c3ccc4ccc(-c5ccccc5)nc4c3F)c3c(N)ncnn32)C1.Cl
[7]
  inhibition in vivo at 10 mg/kg: > 70%
[8]
  inhibition in vivo at 20 mg/kg: 85%
[9]
  AUC: 240 µg·h/mL
[10]
  inhibition in vivo at 10 mg/kg: 50%
[11]
  inhibition in vivo at 10 mg/kg: > 70%
[12]
  fraction unbound: 0.015
[13]
  inhibition in vivo at 10 mg/kg: 50%
[14]
  concentration at 8 h: > 4 µM
[15]
  concentration at 16 h: 0.38 µM
[16]
  clearance: 15 mL/min/kg
[17]
  inhibition in vivo at 20 mg/kg: > 70%
[18]
  bioavailability: 97%
[19]
  fraction unbound: 0.027
[20]
  inhibition in vivo at 5 mg/kg: 40%
[21]
  inhibition in vivo at 10 mg/kg: 91%
[22]
  Cmax: 35.2 µM
[23]
  Vd: 0.55 L/kg
[24]
  bioavailability: 100%
[25]
  inhibition in vivo at 10 mg/kg: 100%
[26]
  inhibition in vivo at 5 mg/kg: 40%
[27]
  fraction unbound: 0.034
[28]
  Cmax: 10.8 µM
[29]
  inhibition in vivo at 5 mg/kg: 31%
[30]
  AUC: 31.4 µg·h/mL
